# The source made the active and inactive calls. No cut-off for these calls is given here.
# What was measured:
# [1] = target: Opioid receptors; mu & kappa (Homo sapiens) (UniProt P41145+P35372); experiment: Selectivity for kappa opioid receptor over mu opioid receptor; format: protein assay
# Mu-type opioid receptor [2] = target: T1, Mu-type opioid receptor (Homo sapiens, UniProt P35372); experiment: Antagonist activity at human mu opioid receptor expressed in CHO cells by [35S]GTP-gamma-S binding assay; format: functional, cell-based
# In short: (§1)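 Antagonism is measured in a [35S]GTP-γ-S binding assay in CHO cells stably transfected with human δ, κ or µ opioid receptor cDNA. Result is given as Ke, the mean ± SD of at least two independent determinations. Test compounds come from 10 mM stocks in 100% DMSO + 10 mM 2-mercaptoethanol, stored at -80 °C. They are diluted in buffer containing 1 mg/mL BSA.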
# [3] = target: T2, Kappa-type opioid receptor (Homo sapiens, UniProt P41145); experiment: Displacement of [125I]IOXY from human kappa opioid receptor expressed in CHO cells; format: cell-based
# In short: (§2)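 Membranes from CHO cells stably transfected with the respective human opioid receptor cDNA (hMOR-, hDOR-, hKOR-CHO). Incubation in 50 mM Tris-HCl pH 7.4 with bacitracin, bestatin, leupeptin and chymostatin. Nonspecific binding is defined with 10 µM naloxone. Ki is the mean ± SD of at least two independent determinations.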
# Mu-type opioid receptor [4] = target: T1, Mu-type opioid receptor; experiment: Displacement of [125I]IOXY from human mu opioid receptor expressed in CHO cells; format: cell-based; in short: as §2
# [5] = target: T3, Delta-type opioid receptor (Homo sapiens, UniProt P41143); experiment: Antagonist activity at human delta opioid receptor expressed in CHO cells by [35S]GTP-gamma-S binding assay; format: functional, cell-based; in short: as §1
# [6] = target: T2, Kappa-type opioid receptor; experiment: Antagonist activity at human kappa opioid receptor expressed in CHO cells by [35S]GTP-gamma-S binding assay; format: functional, cell-based; in short: as §1
# [7] = target: T3, Delta-type opioid receptor; experiment: Displacement of [125I]IOXY from human delta opioid receptor expressed in CHO cells; format: cell-based
# In short: as §2, with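 “hKOR-CHO). Radioligand [125I]IOXY (SA 2200 Ci/mmol) labels µ, δ and κ sites.” for “hKOR-CHO).”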
# [8] = target: Opioid receptors; delta & kappa (Homo sapiens) (UniProt P41145+P41143); experiment: Selectivity for kappa opioid receptor over delta opioid receptor; format: protein assay
# [9] = target: T2, Kappa-type opioid receptor; experiment: Activity at human kappa opioid receptor expressed in CHO cells by [35S]GTP-gamma-S binding assay relative to U69593; format: functional, cell-based
# In short: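 [35S]GTP-γ-S binding in hKOR-CHO cells (stably transfected human receptor). Emax is the percent stimulation relative to the maximal stimulation by U69,593 run in parallel. EC50 and Emax are the mean ± SE of at least three independent experiments. Emax is compared with U69,593 by one-way ANOVA with Dunnett's test. Drug dilutions are made in buffer with 1 mg/mL BSA, from 10 mM DMSO/2-mercaptoethanol stocks.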
# T2 sequence (P41145 whole entry): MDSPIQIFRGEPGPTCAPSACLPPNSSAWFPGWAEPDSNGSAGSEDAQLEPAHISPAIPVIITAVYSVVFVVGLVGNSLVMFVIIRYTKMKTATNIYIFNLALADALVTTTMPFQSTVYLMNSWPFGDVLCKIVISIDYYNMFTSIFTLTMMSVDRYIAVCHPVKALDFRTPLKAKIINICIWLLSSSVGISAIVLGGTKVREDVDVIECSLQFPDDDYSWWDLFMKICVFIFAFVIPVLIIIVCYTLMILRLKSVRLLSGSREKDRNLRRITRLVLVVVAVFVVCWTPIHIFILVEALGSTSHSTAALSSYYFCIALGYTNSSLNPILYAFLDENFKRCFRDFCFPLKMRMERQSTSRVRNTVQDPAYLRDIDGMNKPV
# T3 sequence (P41143 whole entry): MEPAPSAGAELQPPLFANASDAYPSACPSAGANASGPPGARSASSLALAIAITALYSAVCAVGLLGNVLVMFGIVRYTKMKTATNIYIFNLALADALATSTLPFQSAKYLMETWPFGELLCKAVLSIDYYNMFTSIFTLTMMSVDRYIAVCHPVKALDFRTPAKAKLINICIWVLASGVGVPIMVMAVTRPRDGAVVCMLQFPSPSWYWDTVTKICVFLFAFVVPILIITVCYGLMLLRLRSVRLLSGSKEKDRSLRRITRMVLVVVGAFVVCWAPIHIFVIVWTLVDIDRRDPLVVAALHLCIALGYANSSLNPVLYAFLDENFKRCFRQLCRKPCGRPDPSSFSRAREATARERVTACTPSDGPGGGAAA
# Chain of Opioid receptors; delta & kappa (Homo sapiens) (P41143 whole entry, looked up): as the sequence (P41143 whole entry) above
# Chain of Opioid receptors; delta & kappa (Homo sapiens) (P41145 whole entry, looked up): as the sequence (P41145 whole entry) above
# Chain of Opioid receptors; mu & kappa (Homo sapiens) (P35372 whole entry, looked up): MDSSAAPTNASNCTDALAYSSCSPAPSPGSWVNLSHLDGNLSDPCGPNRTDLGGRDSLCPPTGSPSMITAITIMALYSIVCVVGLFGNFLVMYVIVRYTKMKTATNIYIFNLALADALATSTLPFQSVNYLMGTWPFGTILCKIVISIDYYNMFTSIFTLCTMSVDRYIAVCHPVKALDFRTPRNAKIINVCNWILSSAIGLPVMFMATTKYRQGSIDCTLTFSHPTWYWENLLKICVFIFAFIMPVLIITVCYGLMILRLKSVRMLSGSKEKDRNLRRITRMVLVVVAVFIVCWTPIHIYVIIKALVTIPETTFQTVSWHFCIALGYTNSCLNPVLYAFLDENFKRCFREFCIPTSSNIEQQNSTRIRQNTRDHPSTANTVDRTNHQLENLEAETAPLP
# Chain of Opioid receptors; mu & kappa (Homo sapiens) (P41145 whole entry, looked up): as the sequence (P41145 whole entry) above
# T1 sequence (P35372 whole entry): as the sequence (P35372 whole entry, looked up) above
Compound,Ratio Ki [1],Ki (Mu-type opioid receptor [2]),Ki [3],Ki (Mu-type opioid receptor [4]),Ke [5],Ke [6],Ki [7],Ratio Ki [8],Emax [9],EC50 [6],Activity [5],Ke (Mu-type opioid receptor [2]),Activity (Mu-type opioid receptor [2]),Activity [6]
COC(=O)[C@@H]1C[C@H](OC(C)=O)C(=O)[C@H]2[C@@]1(C)CC[C@H]1C(=O)O[C@H](C3=C[C@@H](OC)O[C@H]3OC)C[C@]21C,21,2.93 µM,0.18 µM,3.74 µM,1.28 µM,2370 nM,> 10 µM,> 55,–,–,–,–,–,–
COC(=O)[C@@H]1C[C@H](OC(C)=O)C(=O)[C@H]2[C@@]1(C)CC[C@H]1C(=O)O[C@H]([C@@H]3C[C@@H](OC)O[C@@H]3OC)C[C@]21C,> 400,1.37 µM,0.025 µM,> 10 µM,> 10 µM,–,> 10 µM,> 400,95%,2.35 µM,–,–,–,–
COC(=O)[C@@H]1C[C@H](OC(C)=O)C(=O)[C@@H]2[C@@](C)(CCC3CCOC3)[C@H](C(=O)O)CC[C@]21C (some centres not stated),> 10,–,0.91 µM,> 10 µM,–,–,> 10 µM,> 10,–,–,–,–,–,–
COC(=O)[C@@H]1C[C@H](OC(C)=O)C(=O)[C@H]2[C@@]1(C)CC[C@H]1C(=O)O[C@H](c3nc(C)no3)C[C@]21C,> 170,0.43 µM,0.056 µM,> 10 µM,–,360 nM,> 10 µM,> 170,–,–,inactive,–,–,–
COC(=O)[C@@H]1C[C@H](OC(C)=O)C(=O)[C@H]2[C@@]1(C)CC[C@H]1C(=O)O[C@H](C3=NCCO3)C[C@]21C,> 30,–,0.3 µM,> 10 µM,–,–,> 10 µM,> 30,–,–,–,–,–,–
COC(=O)[C@@H]1C[C@H](O)C(=O)[C@H]2[C@@]1(C)CC[C@H]1C(=O)O[C@H](c3ccoc3)C[C@]21C [SALVINORIN B],–,–,–,> 10 µM,–,–,> 10 µM,–,–,–,–,–,–,–
COC(=O)[C@@H]1C[C@H](OC(C)=O)C(=O)[C@H]2[C@@]1(C)CC[C@H]1C(=O)O[C@H](C3=C[C@@H](OC)O[C@@H]3OC)C[C@]21C,8,2.32 µM,0.42 µM,3.19 µM,3.28 µM,9700 nM,> 10 µM,> 23,–,–,–,–,–,–
COC(=O)[C@@H]1C[C@H](OC(C)=O)C(=O)[C@H]2[C@@]1(C)CC[C@H]1C(=O)OCC[C@]21C,> 3,–,3.4 µM,> 10 µM,–,–,> 10 µM,> 3,–,–,–,–,–,–
COC(=O)[C@@H]1C[C@H](OC(C)=O)C(=O)[C@H]2[C@@]1(C)CC[C@H]1C(=O)O[C@H](C3CCOC3)C[C@]21C (some centres not stated),–,–,0.014 µM,–,–,–,> 10 µM,–,–,–,–,–,–,–
COC(=O)[C@@H]1C[C@H](OC(C)=O)C(=O)[C@H]2[C@@]1(C)CC[C@H]1C(=O)O[C@H](c3ccoc3Br)C[C@]21C,–,–,–,1.45 µM,–,–,7.62 µM,–,104%,–,–,–,–,–
COC(=O)[C@@H]1C[C@H](OC(C)=O)C(=O)[C@H]2[C@@]1(C)CC[C@H]1C(=O)O[C@H](C3=CC(=O)OC3O)C[C@]21C (some centres not stated),–,–,–,–,2.83 µM,440 nM,–,–,–,–,–,760 nM,–,–
COC(=O)[C@@H]1C[C@H](OC(C)=O)C(=O)[C@H]2[C@@]1(C)CC[C@H]1C(=O)O[C@H](C3CC(OC)OC3OC)C[C@]21C (some centres not stated),120,–,0.04 µM,4.81 µM,–,–,> 10 µM,> 250,–,–,–,–,–,–
COC(=O)[C@@H]1C[C@H](OC(C)=O)C(=O)[C@H]2[C@@]1(C)CC[C@H]1C(=O)OC([C@]3(O)[C@H](OC)O[C@H](OC)[C@H]3OC(C)=O)C[C@]21C (some centres not stated),–,–,> 10 µM,> 10 µM,–,–,> 10 µM,–,–,–,–,–,–,–
COC(=O)[C@@H]1C[C@H](OC(C)=O)C(=O)[C@H]2[C@@]1(C)CC[C@H]1C(=O)O[C@H]([C@@H]3CCOC3)C[C@]21C,–,–,0.0037 µM,9.79 µM,–,–,> 10 µM,–,81%,0.75 µM,inactive,–,inactive,–
COC(=O)[C@@H]1C[C@H](OC(C)=O)C(=O)[C@@H]2[C@@]3(C)C[C@@H]([C@]4(O)[C@@H](OC)O[C@@H](OC)[C@H]4O)CC(=O)[C@@H]3CC[C@]21C [SALVINICIN B],1.4,–,7.02 µM,> 10 µM,–,–,> 10 µM,1.4,–,–,–,–,–,–
COC(=O)[C@@H]1C[C@H](OC(C)=O)C(=O)[C@H]2[C@@]1(C)CC[C@H]1C(=O)O[C@H]([C@@H]3C[C@@H](OC)O[C@H]3OC)C[C@]21C,> 80,–,0.125 µM,> 10 µM,–,–,> 10 µM,> 80,–,–,inactive,–,inactive,inactive
COC(=O)[C@@H]1C[C@H](OC(C)=O)C(=O)[C@H]2[C@@]1(C)CC[C@H]1C(=O)OC([C@]3(O)[C@@H](OC)O[C@@H](OC)[C@H]3OC(C)=O)C[C@]21C (some centres not stated),–,–,> 10 µM,> 10 µM,–,–,> 10 µM,–,–,–,–,–,–,–
COC(=O)[C@@H]1C[C@H](OC(C)=O)C(=O)[C@H]2[C@@]1(C)CC[C@H]1C(=O)O[C@H](C3=CC(OC)OC3OC)C[C@]21C (some centres not stated),> 20,–,0.44 µM,> 10 µM,–,–,> 10 µM,> 20,–,–,–,–,–,–
COC(=O)[C@@H]1C[C@H](OC(C)=O)C(=O)[C@@H]2[C@@]3(C)C[C@@H](c4nc(C)no4)OC(=O)[C@H]3CC[C@]21C,> 10,1.53 µM,0.99 µM,> 10 µM,4.23 µM,5680 nM,> 10 µM,> 10,–,–,–,–,–,–
COC(=O)[C@@H]1C[C@H](OC(C)=O)C(=O)[C@H]2[C@@]1(C)CC[C@H]1C(=O)O[C@H]([C@]3(O)[C@H](OC)O[C@H](OC)[C@H]3O)C[C@]21C [SALVINICIN A],> 26,–,0.39 µM,> 10 µM,–,–,> 10 µM,> 26,–,–,–,–,–,–
